From ChEMBL document CHEMBL2040727, “Substituted thiazoles VI. Synthesis and antitumor activity of new 2-acetamido- and 2 or 3-propanamido-thiazole analogs” (2012)

How the values were obtained:
Type in all cases: functional
SK-MEL-2 = experiment: Growth inhibition of human SK-MEL-2 cells at 10 uM after 48 hrs by coulter counter analysis; settings: SK-MEL-2, 48 h, read-out: GI
Procedure, shortened: (§1)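 Single-dose NCI 60-line panel screen of test compounds. Cells grown in RPMI 1640 with 10% FBS. Compounds dissolved in DMSO, then diluted in phosphate buffer saline (final DMSO below 1%). Wells run in duplicate at 6 × 10⁴ cells/ml. Controls held PBS and DMSO at matching dilutions. Incubation 48 h at 37 °C under humidified 5% CO2. Cells diluted tenfold in saline and counted by Coulter counter. Percent growth inhibition taken from mean-graph of treated-cell growth.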

HOP-92 = experiment: Growth inhibition of human HOP92 cells at 10 uM after 48 hrs by coulter counter analysis; settings: HOP-92, 48 h, read-out: GI; procedure, shortened: as §1
SK-MEL-5 = experiment: Growth inhibition of human SK-MEL-5 cells at 10 uM after 48 hrs by coulter counter analysis; settings: SK-MEL-5, 48 h, read-out: GI; procedure, shortened: as §1
DU-145 = experiment: Growth inhibition of human DU145 cells at 10 uM after 48 hrs by coulter counter analysis; settings: DU-145, 48 h, read-out: GI; procedure, shortened: as §1
M14 = experiment: Growth inhibition of human M14 cells at 10 uM after 48 hrs by coulter counter analysis; settings: M14, 48 h, read-out: GI; procedure, shortened: as §1
KM12 = experiment: Growth inhibition of human KM12 cells at 10 uM after 48 hrs by coulter counter analysis; settings: KM12, 48 h, read-out: GI; procedure, shortened: as §1
K562 = experiment: Growth inhibition of human K562 cells at 10 uM after 48 hrs by coulter counter analysis; settings: K562, 48 h, read-out: GI; procedure, shortened: as §1
SR = experiment: Growth inhibition of human SR cells at 10 uM after 48 hrs by coulter counter analysis; settings: read-out: GI
Procedure, shortened: (§2)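 Single-dose screen in the NCI 60 cell line panel. Cells grown in RPMI 1640 with 10% FBS. Compounds dissolved in DMSO and diluted in phosphate buffered saline, final DMSO under 1%. Duplicate wells seeded from culture at 6 × 10⁴ cells/ml. Incubated 48 h at 37 °C, humidified, 5% CO2. Cells diluted tenfold in saline and Coulter-counted. Percent growth inhibition computed against PBS/DMSO controls.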

U-251 = experiment: Growth inhibition of human U251 cells at 10 uM after 48 hrs by coulter counter analysis; settings: U-251, 48 h, read-out: GI; procedure, shortened: as §2
HCT-15 = experiment: Growth inhibition of human HCT15 cells at 10 uM after 48 hrs by coulter counter analysis; settings: HCT-15, 48 h, read-out: GI; procedure, shortened: as §1
SF-539 = experiment: Growth inhibition of human SF539 cells at 10 uM after 48 hrs by coulter counter analysis; settings: SF-539, 48 h, read-out: GI; procedure, shortened: as §1
PC-3 = experiment: Growth inhibition of human PC3 cells at 10 uM after 48 hrs by coulter counter analysis; settings: PC-3, 48 h, read-out: GI; procedure, shortened: as §1
NCI-H460 = experiment: Growth inhibition of human NCI-H460 cells at 10 uM after 48 hrs by coulter counter analysis; settings: NCI-H460, 48 h, read-out: GI; procedure, shortened: as §1
UO-31 = experiment: Growth inhibition of human UO31 cells at 10 uM after 48 hrs by coulter counter analysis; settings: UO-31, 48 h, read-out: GI; procedure, shortened: as §2
SW-620 = experiment: Growth inhibition of human SW620 cells at 10 uM after 48 hrs by coulter counter analysis; settings: SW-620, 48 h, read-out: GI; procedure, shortened: as §2
NCI-H322M = experiment: Growth inhibition of human NCI-H322M cells at 10 uM after 48 hrs by coulter counter analysis; settings: read-out: GI; procedure, shortened: as §1
A549 = experiment: Growth inhibition of human A549/ATCC cells at 10 uM after 48 hrs by coulter counter analysis; settings: A549, 48 h, read-out: GI; procedure, shortened: as §1
OVCAR-4 = experiment: Growth inhibition of human OVCAR4 cells at 10 uM after 48 hrs by coulter counter analysis; settings: OVCAR-4, 48 h, read-out: GI; procedure, shortened: as §1
RPMI-8226 = experiment: Growth inhibition of human RPMI8226 cells at 10 uM after 48 hrs by coulter counter analysis; settings: RPMI-8226, 48 h, read-out: GI; procedure, shortened: as §1
UACC-62 = experiment: Growth inhibition of human UACC62 cells at 10 uM after 48 hrs by coulter counter analysis; settings: UACC-62, 48 h, read-out: GI; procedure, shortened: as §2
CCRF-CEM = experiment: Growth inhibition of human CCRF-CEM cells at 10 uM after 48 hrs by coulter counter analysis; settings: read-out: GI; procedure, shortened: as §1
MCF7 = experiment: Growth inhibition of human MCF7 cells at 10 uM after 48 hrs by coulter counter analysis; settings: MCF7, 48 h, read-out: GI; procedure, shortened: as §1
HCT-116 = experiment: Growth inhibition of human HCT116 cells at 10 uM after 48 hrs by coulter counter analysis; settings: HCT-116, 48 h, read-out: GI; procedure, shortened: as §1
RXF 393 = experiment: Growth inhibition of human RXF393 cells at 10 uM after 48 hrs by coulter counter analysis; settings: RXF 393, 48 h, read-out: GI; procedure, shortened: as §1
MOLT-4 = experiment: Growth inhibition of human MOLT4 cells at 10 uM after 48 hrs by coulter counter analysis; settings: MOLT-4, 48 h, read-out: GI; procedure, shortened: as §1
ACHN = experiment: Growth inhibition of human ACHN cells at 10 uM after 48 hrs by coulter counter analysis; settings: read-out: GI; procedure, shortened: as §1
HT-29 = experiment: Growth inhibition of human HT-29 cells at 10 uM after 48 hrs by coulter counter analysis; settings: HT-29, 48 h, read-out: GI; procedure, shortened: as §1
A498 = experiment: Growth inhibition of human A498 cells at 10 uM after 48 hrs by coulter counter analysis; settings: A498, 48 h, read-out: GI; procedure, shortened: as §1
HL-60(TB) = experiment: Growth inhibition of human HL-60(TB) cells at 10 uM after 48 hrs by coulter counter analysis; settings: HL-60, 48 h, read-out: GI
Procedure, shortened: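 Cells grown in RPMI 1640 with 10% FBS. Compound was dissolved in DMSO and diluted in PBS (under 1% DMSO final), then added in duplicate wells to culture at 6 × 10⁴ cells/ml. PBS/DMSO vehicle controls were included. Incubated at 37 °C, humidified 5% CO₂, for 48 h. Cells were diluted 10-fold in saline and Coulter-counted. Single-dose NCI-60 screen, read as percent growth inhibition.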

SNB-75 = experiment: Growth inhibition of human SNB75 cells at 10 uM after 48 hrs by coulter counter analysis; settings: SNB-75, 48 h, read-out: GI; procedure, shortened: as §2
SF-295 = experiment: Growth inhibition of human SF295 cells at 10 uM after 48 hrs by coulter counter analysis; settings: SF-295, 48 h, read-out: GI; procedure, shortened: as §1
HCC 2998 = experiment: Growth inhibition of human HCC2998 cells at 10 uM after 48 hrs by coulter counter analysis; settings: HCC 2998, 48 h, read-out: GI; procedure, shortened: as §1
T47D = experiment: Growth inhibition of human T47D cells at 10 uM after 48 hrs by coulter counter analysis; settings: read-out: GI; procedure, shortened: as §2
NCI-H23 = experiment: Growth inhibition of human NCI-H23 cells at 10 uM after 48 hrs by coulter counter analysis; settings: NCI-H23, 48 h, read-out: GI; procedure, shortened: as §1

Structure (SMILES) | inhibition of growth at 10 µM (SK-MEL-2) | inhibition of growth at 10 µM (HOP-92) | inhibition of growth at 10 µM (SK-MEL-5) | inhibition of growth at 10 µM (DU-145) | inhibition of growth at 10 µM (M14) | inhibition of growth at 10 µM (KM12) | inhibition of growth at 10 µM (K562) | inhibition of growth at 10 µM (SR) | inhibition of growth at 10 µM (U-251) | inhibition of growth at 10 µM (HCT-15) | inhibition of growth at 10 µM (SF-539) | inhibition of growth at 10 µM (PC-3) | inhibition of growth at 10 µM (NCI-H460) | inhibition of growth at 10 µM (UO-31) | inhibition of growth at 10 µM (SW-620) | inhibition of growth at 10 µM (NCI-H322M) | inhibition of growth at 10 µM (A549) | inhibition of growth at 10 µM (OVCAR-4) | inhibition of growth at 10 µM (RPMI-8226) | inhibition of growth at 10 µM (UACC-62) | also measured
CCOC(=O)c1sc(NC(=O)C(C)N2CCN(C)CC2)nc1C (configuration not stated) | < 10% | < 10% | < 10% | < 10% | < 10% | < 10% | < 10% | < 10% | < 10% | < 10% | < 10% | < 10% | < 10% | 13.1% | < 10% | < 10% | < 10% | < 10% | < 10% | < 10% | inhibition of growth at 10 µM (CCRF-CEM): < 10%; inhibition of growth at 10 µM (MCF7): < 10%; inhibition of growth at 10 µM (HCT-116): < 10%; inhibition of growth at 10 µM (RXF 393): < 10%; inhibition of growth at 10 µM (MOLT-4): < 10%; inhibition of growth at 10 µM (ACHN): < 10%; inhibition of growth at 10 µM (HT-29): < 10%; inhibition of growth at 10 µM (A498): < 10%; inhibition of growth at 10 µM (HL-60(TB)): < 10%; inhibition of growth at 10 µM (SNB-75): < 10%; inhibition of growth at 10 µM (SF-295): < 10%; inhibition of growth at 10 µM (HCC 2998): < 10%; inhibition of growth at 10 µM (T47D): < 10%; inhibition of growth at 10 µM (NCI-H23): < 10%
CC(C(=O)Nc1nccs1)N1CCN(C)CC1 (configuration not stated) | < 10% | < 10% | < 10% | < 10% | < 10% | < 10% | < 10% | < 10% | < 10% | < 10% | < 10% | < 10% | < 10% | 19.4% | < 10% | < 10% | < 10% | < 10% | < 10% | < 10% | inhibition of growth at 10 µM (CCRF-CEM): < 10%; inhibition of growth at 10 µM (MCF7): < 10%; inhibition of growth at 10 µM (HCT-116): < 10%; inhibition of growth at 10 µM (RXF 393): < 10%; inhibition of growth at 10 µM (MOLT-4): < 10%; inhibition of growth at 10 µM (ACHN): < 10%; inhibition of growth at 10 µM (HT-29): < 10%; inhibition of growth at 10 µM (A498): < 10%; inhibition of growth at 10 µM (HL-60(TB)): 11.2%; inhibition of growth at 10 µM (SNB-75): 15.5%; inhibition of growth at 10 µM (SF-295): < 10%; inhibition of growth at 10 µM (HCC 2998): < 10%; inhibition of growth at 10 µM (T47D): < 10%; inhibition of growth at 10 µM (NCI-H23): < 10%
Cc1cnc(NC(=O)CN2CCN(C)CC2)s1 | < 10% | < 10% | < 10% | < 10% | < 10% | < 10% | < 10% | 51.8% | < 10% | < 10% | < 10% | < 10% | < 10% | 10.2% | < 10% | < 10% | < 10% | < 10% | < 10% | < 10% | inhibition of growth at 10 µM (CCRF-CEM): 75.5%; inhibition of growth at 10 µM (MCF7): < 10%; inhibition of growth at 10 µM (HCT-116): < 10%; inhibition of growth at 10 µM (RXF 393): < 10%; inhibition of growth at 10 µM (MOLT-4): < 10%; inhibition of growth at 10 µM (ACHN): < 10%; inhibition of growth at 10 µM (HT-29): < 10%; inhibition of growth at 10 µM (A498): < 10%; inhibition of growth at 10 µM (HL-60(TB)): < 10%; inhibition of growth at 10 µM (SNB-75): < 10%; inhibition of growth at 10 µM (SF-295): < 10%; inhibition of growth at 10 µM (HCC 2998): < 10%; inhibition of growth at 10 µM (T47D): < 10%; inhibition of growth at 10 µM (NCI-H23): < 10%
